The record followed here is ChEMBL document CHEMBL4725336, “Anti-cancer potential of (1,2-dihydronaphtho[2,1-b]furan-2-yl)methanone derivatives” (Bioorg Med Chem Lett, 2020).

The subject of data set [1] is MDA-MB-468. Briefly: Antiproliferative activity against human MDA-MB-468 cells assessed as inhibition of cell proliferation by MTT assay. Format: functional. Particulars: read-out: LD50 (the source's name). In short, it runs like this:
(§1)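 MTT proliferation assay; cells exposed to compounds across 0-50 μM; LD50 derived from dose-dependent survival. Triple-negative MDA-MB-468, MDA-MB-231 and 4T1, ER+/PR+ MCF-7, and non-cancerous lung fibroblast WI-38 tested.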

Data set [2] relates to MCF7. Briefly: Antiproliferative activity against human MCF7 cells assessed as inhibition of cell proliferation by MTT assay. The class given is functional. Particulars: read-out: LD50 (the source's name). An outline of the steps: as §1
On the technique in general: Tetrazolium dyes change colour on reduction, which living cells bring about.

Data set [3] in a line: Cytotoxicity against human WI-38 cells assessed as inhibition of cell proliferation by MTT assay. Format: cell-based. The following applies: read-out: LD50 (the source's name). In short, it runs like this: as §1
Data set [4] can be described thus: Selectivity index, ratio of LD50 for human WI-38 cells to LD50 for human MDA-MB-468 cells assessed as inhibition of cell proliferation by MTT assay. Format: toxicity. The following applies: WI-38 cells and MDA-MB-468 cells, read-out: Selectivity Index. In short, it runs like this:
(§2)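 MTT proliferation assay on cells treated with 0–50 μM. LD50 was derived for each cell line, and the selectivity index was calculated as WI-38 LD50 divided by cancer-cell LD50.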

Data set [5] can be described thus: Selectivity index, ratio of LD50 for human WI-38 cells to LD50 for human MCF7 cells assessed as inhibition of cell proliferation by MTT assay. The class given is toxicity. Particulars: WI-38 cells and MCF7 cells, read-out: Selectivity Index. In short, it runs like this:
as §2

The test system of data set [6] is 4T1. Briefly: Antiproliferative activity against mouse 4T1 cells assessed as inhibition of cell proliferation by MTT assay. Format: functional. Particulars: read-out: LD50 (the source's name). In short, it runs like this:
as §1

Data set [7] is described as follows: Selectivity index, ratio of LD50 for human WI-38 cells to LD50 for mouse 4T1 cells assessed as inhibition of cell proliferation by MTT assay. In short, it runs like this:
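Selectivity index computed as MTT-derived LD50 in non-cancerous WI-38 lung fibroblasts divided by LD50 in the cancer line (cells exposed to 0-50 μM).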

Data set [8] relates to MDA-MB-231. Briefly: Antiproliferative activity against human MDA-MB-231 cells assessed as inhibition of cell proliferation by MTT assay. Particulars: read-out: LD50 (the source's name). Format: functional. In short, it runs like this: as §1
Data set [9] in a line: Selectivity index, ratio of LD50 for human WI-38 cells to LD50 for human MDA-MB-231 cells assessed as inhibition of cell proliferation by MTT assay. The class given is toxicity. Particulars: WI-38 cells and MDA-MB-231 cells, read-out: Selectivity Index.

For the molecule `Cc1ccc([C@H]2c3c(ccc4ccccc34)O[C@@H]2C(=O)c2ccccc2)cc1`, the results for the CC50 in [1], in [2] and in data set [3] were 63 µM, 71 µM and 72 µM, respectively. Besides, the selectivity ratio is 1.14 in data set [4] and 1.01 in data set [5].

`O=C(c1ccccc1)[C@H]1Oc2ccc3ccccc3c2[C@@H]1C1CCCCC1`: the CC50 in [1] was determined as 46 µM; in [2], 42 µM; in data set [3] it was 74 µM. Further, the results for the selectivity ratio in data set [4] and in data set [5] were 1.6 and 1.76, respectively.

Consider `COc1cc([C@H]2c3c(ccc4ccccc34)O[C@@H]2C(=O)c2ccccc2)cc(OC)c1OC`, for which the CC50 in data set [1] amounted to 88 µM; in [2], 86 µM; in data set [3], 128 µM. Also, the selectivity ratio in [4] is 1.45; in data set [5] it was 1.49.

As for `C[C@H]1c2c(ccc3ccccc23)O[C@@H]1C(=O)c1ccccc1`, the figures for the CC50 in [1], in [2] and in [3] were 34 µM, 38 µM and 64 µM, respectively. Besides, the values for the selectivity ratio in data set [4] and in data set [5] were 1.88 and 1.68, respectively.

Turning to `COc1cc([C@@H]2c3cc4c(cc3[C@@H](O[C@@H]3O[C@@H]5CO[C@@H](C)O[C@H]5[C@H](O)[C@H]3O)[C@H]3COC(=O)[C@H]23)OCO4)cc(OC)c1O` [ETOPOSIDE], the CC50 in data set [1] amounted to 27.9 µM; in data set [2], 45.3 µM; in data set [3], 29.6 µM. In addition, the selectivity ratio turned out to be 1.06 in data set [4] and 0.65 in data set [5].

Consider `N#Cc1ccc([C@H]2c3c(ccc4ccccc34)O[C@@H]2C(=O)c2ccccc2)cc1`, for which the CC50 in [1] was determined as 53 µM; in data set [2], 51 µM; in data set [3] it was 72 µM. In addition, the selectivity ratio in [4] was found to be 1.35; in [5], 1.41.

Consider `O=C(c1ccc(F)cc1)[C@@H]1Cc2c(ccc3ccccc23)O1`, for which the CC50 was 27 µM in data set [1], 29 µM in data set [2] and 54 µM in data set [3]. In addition, the results for the selectivity ratio in [4] and in [5] were 2 and 1.86, respectively.

Turning to `O=C(c1ccccc1)[C@H]1Oc2ccc3ccccc3c2[C@@H]1c1ccc(O)cc1`, the CC50 amounted to 81 µM in data set [1], 77 µM in data set [2] and 115 µM in data set [3]. Also, the selectivity ratio in data set [4] is 1.42; in data set [5] it was 1.49.

For the molecule `O=C(c1ccccc1)[C@H]1Oc2ccc3ccccc3c2[C@@H]1c1ccc(Br)cc1`, the CC50 in data set [1] worked out at 63 µM; in data set [2], 56 µM; in [3] it was 77 µM. Also, the selectivity ratio turned out to be 1.22 in data set [4] and 1.37 in [5].

Consider `O=C(c1ccco1)[C@@H]1Cc2c(ccc3ccccc23)O1`, for which the CC50 in data set [1] turned out to be 34 µM; in data set [2] it was 37 µM; in data set [3] it was 51 µM. Moreover, the selectivity ratio was determined as 1.5 in data set [4] and 1.38 in [5].

Regarding `O=C(c1ccccc1)[C@H]1Oc2ccc3ccccc3c2[C@@H]1c1ccccc1`, the CC50 in data set [1] was determined as 72 µM; in data set [2], 68 µM; in data set [3], 89 µM. For the same molecule, the selectivity ratio in data set [4] was determined as 1.24; in data set [5] it was 1.3.

As to `O=C(c1ccco1)[C@H]1Oc2ccc3cc(Br)ccc3c2[C@@H]1c1ccccc1`, the CC50 in data set [1] worked out at 68 µM; in data set [2], 72 µM; in data set [3] it was 92 µM. In addition, the selectivity ratio stood at 1.35 in data set [4] and 1.28 in data set [5].

Regarding `CC(=O)[C@@H]1Cc2c(ccc3ccccc23)O1`, the CC50 in data set [1] was determined as 22 µM; in data set [2], 26 µM; in data set [3] it was 47 µM. Further, the selectivity ratio in data set [4] turned out to be 2.13; in data set [5] it was 1.8.

For the molecule `N#Cc1ccc(C(=O)[C@H]2Oc3ccc4ccccc4c3[C@@H]2c2ccc3ccccc3c2)cc1`, the CC50 in data set [1] came to 54 µM; in data set [2], 57 µM; in data set [3] it was 88 µM. Moreover, the results for the selectivity ratio in data set [4] and in [5] were 1.63 and 1.54, respectively.

As to `O=C(c1ccccc1)[C@H]1Oc2ccc3ccccc3c2[C@@H]1c1ccc2ccccc2c1`, the CC50 was 23 µM in data set [1], 28 µM in data set [2] and 59 µM in [3]. Also, the selectivity ratio in data set [4] came out at 2.56; in data set [5], 2.1.

With `CCC[C@H]1c2c(ccc3ccccc23)O[C@@H]1C(=O)c1ccccc1`, the values for the CC50 in data set [1], in [2] and in data set [3] were 69 µM, 74 µM and 79 µM, respectively. Further, the selectivity ratio in data set [4] is 1.14; in data set [5] it was 1.07.

With `O=C(c1ccccc1)[C@@H]1Cc2c(ccc3cc(Br)ccc23)O1`, the CC50 in data set [1] worked out at 32 µM; in data set [2], 54 µM; in [3], 73 µM. Besides, the selectivity ratio in data set [4] amounted to 2.28; in data set [5], 1.35.

In the case of `O=C(c1ccccc1)[C@H]1Oc2ccc3ccccc3c2[C@@H]1c1ccc(Cl)cc1`, the CC50 in data set [1] was found to be 87 µM; in data set [2], 91 µM; in data set [3] it was 96 µM. Besides, the selectivity ratio was found to be 1.1 in [4] and 1.05 in [5].

Consider `COc1ccc([C@H]2c3c(ccc4ccccc34)O[C@@H]2C(=O)c2ccccc2)cc1`, for which the CC50 was found to be 118 µM in [1], 84 µM in [2] and 83 µM in data set [3]. The selectivity ratio in data set [4] was 0.7; in data set [5] it was 0.98.

As for `O=C(c1ccccc1)[C@H]1Oc2ccc3cc(Br)ccc3c2[C@@H]1c1ccccc1`, the CC50 in data set [1] was found to be 18 µM; in [2], 19 µM; in [3], 52 µM; in data set [6], 24 µM; in data set [8], 22 µM. Also, the selectivity ratio in data set [4] was found to be 2.89; in data set [5], 2.74; in data set [9] it was 2.36. Moreover, the “Selectivity Index” value in [7] amounted to 2.16.

Turning to `O=C(c1ccc(Br)cc1)[C@@H]1Cc2c(ccc3ccccc23)O1`, the CC50 was found to be 18 µM in data set [1]; 21 µM in [2]; 56 µM in [3]; 25 µM in [6]; 23 µM in data set [8]. The selectivity ratio in [4] was 3.11; in data set [5] it was 2.66; in [9] it was 2.43. Besides, in data set [7], the “Selectivity Index” value is given as 2.24.
